S1P3 antagonist = S1P3 receptor antagonists, primary screen, cell-based. AID 485, 2006. Sphingosine 1-phosphate receptor 3 (Homo sapiens), Q99500. 170,000 compounds, 0.27% hits. CHO S1P3 NFAT-BLA reporter, FRET fluorescence, antagonist mode. inhibition, % at 4.98 µM;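 active means inhibition above the plate cutoff, the mean inhibition of test wells on that plate plus 3 SD, cut at about 28% in these data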;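 further: cells challenged with S1P at its EC80 of 0.8 µM; blue over green emission ratio from cleaved BLA substrate after 4 h stimulation; 0% = S1P-stimulated wells and 100% = unstimulated DMSO-only wells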
Target sequence (Q99500 whole entry, looked up): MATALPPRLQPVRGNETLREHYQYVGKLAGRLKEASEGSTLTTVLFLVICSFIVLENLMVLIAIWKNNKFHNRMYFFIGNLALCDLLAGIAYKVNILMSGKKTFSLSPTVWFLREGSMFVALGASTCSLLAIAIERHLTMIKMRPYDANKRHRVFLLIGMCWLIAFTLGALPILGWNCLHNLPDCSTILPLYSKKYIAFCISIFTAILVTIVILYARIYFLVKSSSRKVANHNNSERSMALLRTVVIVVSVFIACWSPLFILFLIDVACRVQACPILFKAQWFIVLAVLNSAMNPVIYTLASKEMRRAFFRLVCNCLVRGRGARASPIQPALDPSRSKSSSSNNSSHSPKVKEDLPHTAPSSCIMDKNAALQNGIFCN
Mdm2 ligase inh = MDM2-luciferase reporter signal enhancers, primary screen, MDM2 E3 ligase inhibitor project, cell-based, luminescence, 1536-well | cell-based MDM2 ubiquitination luciferase reporter, 2 h; 0 = plate control, 100 = twice control, blank-subtracted | signal enhancement, % at 5 µM | 210,000 compounds, 0.11% hits | E3 ubiquitin-protein ligase Mdm2 (Homo sapiens), Q00987;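 active means signal enhancement of 30% or more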;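 further: luminescence tracks abundance of the self-degrading MDM2-luciferase fusion protein; higher signal means inhibition of MDM2 E3 ligase activity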
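Material: Stable MDM2–luciferase fusion reporter cells | Amount: 2000 cells seeded into each well | Dosing: One concentration, 5 µM, with 0.2% DMSO | Incubation: 4 h cell settling then 2 h compound exposure, 37 °C | Measured by: Luciferase luminescence | Read-out basis: % enhancement relative to plate controls after blank subtraction | Benchmarks: Control and blank well means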
Hsp70 act = Hsp70 transcriptional activators, primary screen, cell-based, HeLa, Hsp70 promoter luciferase, luminescence, 10 µM. HeLa Hsp70 promoter luciferase reporter; scaled: vehicle 0, proteasome-inhibitor control 100%. activation, % at 10 µM. 200,000 compounds, 0.04% hits;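 active means activation above the mean across all tested compounds plus 3 SD, cutoff set per campaign, cut at about 5.5% in these data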;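 further: 100% = MG132 at 30 µM as the positive control and 0% = DMSO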
CHOP inh = inhibitors of CHOP promoter induction, primary screen, cell-based, unfolded protein response, luciferase reporter | CHO-K1 CHOP-promoter luciferase, tunicamycin-induced, 15-18 h | inhibition, % at 10 µM | 220,000 compounds, 3.8% hits;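 active means compounds that reduced the stress-induced luciferase reporter signal by more than about 70% of percent inhibition, limit read from the data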;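 further: 0% = tunicamycin plus vehicle and 100% = wells without tunicamycin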
* = called active by the depositor. The list is not random: actives were taken first. Their share in the collection is about 4%.

For Cc1cc(=O)n2[nH]c(N3C(=O)CCC3=O)nc2n1 the results were Mdm2 ligase inh 30*, Hsp70 act 0 and CHOP inh -13.
Screening N#CC(C#N)=C1C=CC=CN1/C(=C\c1ccco1)C(=O)c1ccc(-c2ccccc2)cc1 returned S1P3 antagonist -29, Mdm2 ligase inh 11, Hsp70 act 4 and CHOP inh 107*.
For N#Cc1ccsc1NC(=O)CN1CCN(S(=O)(=O)c2ccc3ccccc3c2)CC1 the results were S1P3 antagonist -14, Mdm2 ligase inh -15, Hsp70 act 0 and CHOP inh 78*.
CC(=O)Nc1sc2c(c1CN1CCN(c3ccc(F)cc3)CC1)CCCC2 was read as Mdm2 ligase inh -16, Hsp70 act 0 and CHOP inh 79*.
Screening CC/C(=C\C1CCCCC1)C(NP(=O)(c1ccccc1)c1ccccc1)c1ccccc1 (stereo unspecified) returned S1P3 antagonist -9, Hsp70 act 0 and CHOP inh 86*.
Cc1nn(C)cc1/C=N/NC(=O)Cn1nnc(N)n1 was read as S1P3 antagonist -1, Mdm2 ligase inh -5 and CHOP inh -8.
`O=C(COc1c(F)c(F)c(C(F)(F)F)c(F)c1F)Nc1ccc(N2CCOCC2)c(Cl)c1` gave S1P3 antagonist -43, Mdm2 ligase inh -3, Hsp70 act 0 and CHOP inh 85*.
`O=C(Nc1nc2ccc(F)cc2s1)c1ccccn1` gave S1P3 antagonist 11, Mdm2 ligase inh -68, Hsp70 act 0 and CHOP inh 81*.
Screening C[C@@H](C(=O)N[C@@H](Cc1c[nH]c2ccccc12)C(=O)O)n1nnc2ccccc2c1=O returned S1P3 antagonist -6 and CHOP inh -6.
Screening CC1CCCCC1N=C1NC(C)(C)CS1 (stereo unspecified) returned S1P3 antagonist 3, Mdm2 ligase inh -3, Hsp70 act 0 and CHOP inh 6.
For C/C(=N\NC(=O)c1ccccc1NC(=O)c1ccc(Cl)cc1)c1ccncc1 the results were S1P3 antagonist 7, Mdm2 ligase inh -90, Hsp70 act -1 and CHOP inh 72*.
COc1ccc(OCc2cccc(C(=O)NN)c2)cc1 was read as S1P3 antagonist 17, Mdm2 ligase inh -55, Hsp70 act -1 and CHOP inh 72*.
CC(=O)c1c(C)[nH]c(C(=O)OCC(=O)Nc2sc3c(c2C#N)CCC(C)C3)c1C (stereo unspecified) was read as S1P3 antagonist 4 and CHOP inh 94*.
For Cc1ccccc1OCCCCn1cnc2ccccc21 the results were Mdm2 ligase inh 4, Hsp70 act 0 and CHOP inh 72*.
CNS(=O)(=O)c1cccc(C(=O)OCc2cc(Cl)cc3c2OCOC3)c1 was read as S1P3 antagonist 5, Mdm2 ligase inh 13, Hsp70 act 0 and CHOP inh 75*.
O=C(COC(=O)C12CC3CC(CC(C3)C1)C2)Nc1ccc(OC(F)F)cc1 was read as Mdm2 ligase inh -2, Hsp70 act 0 and CHOP inh 94*.
For O=C(c1ccccc1)N1CCN(C(=O)c2cc3ccccc3o2)CC1 the results were Mdm2 ligase inh -5, Hsp70 act 0 and CHOP inh 18.
For CC(=O)Nc1ccc(S(=O)(=O)NCc2ccc(C)cc2)cc1 the results were Mdm2 ligase inh -18, Hsp70 act 0 and CHOP inh 76*.
For CCCCCSc1nc2c(c(=O)[nH]c(=O)n2C)n1C(C)C the results were S1P3 antagonist 13, Mdm2 ligase inh -10, Hsp70 act 0 and CHOP inh 89*.
For CCCCCc1nc2ccccc2c(=O)n1NC(=O)c1c(O)c2cccc3c2n(c1=O)CCC3 the results were Hsp70 act 0.
COc1cc(/C=N/O)ccc1OCc1ccc(Cl)cc1 was read as S1P3 antagonist 1, Mdm2 ligase inh -24, Hsp70 act 0 and CHOP inh 39.
Screening Cc1ccc(Nc2nc(N)nc(CCl)n2)c(C)c1 returned S1P3 antagonist -3, Mdm2 ligase inh -6 and CHOP inh -115.
For Cc1csc(NC(=O)CSc2nnc(C)s2)n1 the results were S1P3 antagonist -5, Mdm2 ligase inh -29, Hsp70 act 0 and CHOP inh 6.
`OCc1ccccc1N=c1ssnc1Cl` gave S1P3 antagonist 9, Mdm2 ligase inh -12, Hsp70 act 0 and CHOP inh 42.
Cc1cccc(NC(=O)[C@H](Cc2ccccc2)NC(=O)OCc2ccccc2)c1 was read as S1P3 antagonist 5, Mdm2 ligase inh -12, Hsp70 act 0 and CHOP inh 17.
O=[N+]([O-])c1ccc(O)c(/C=N\N=C2c3ccccc3-c3ccccc32)c1 was read as S1P3 antagonist 9, Mdm2 ligase inh -12, Hsp70 act -1 and CHOP inh 79*.
For C=CCn1c(=O)[nH]c2cc(C(=O)N3CCN(c4ccc(C(C)=O)cc4)CC3)ccc2c1=O the results were Mdm2 ligase inh -2, Hsp70 act 0 and CHOP inh 13.
Screening CCC(C(=O)OCn1nnc2ccccc2c1=O)c1ccccc1 (stereo unspecified) returned S1P3 antagonist -12, Mdm2 ligase inh 0, Hsp70 act 0 and CHOP inh 27.
For CCOC(=O)c1c(-c2ccccc2)csc1NC(=O)C1CCCO1 (stereo unspecified) the results were Mdm2 ligase inh -7, Hsp70 act 0 and CHOP inh 83*.
For CCc1c(C)sc(NC(=O)c2cc(-c3ccc(O)cc3)on2)c1C#N the results were Mdm2 ligase inh -6, Hsp70 act 0 and CHOP inh -10.
`Cc1cc(NC(=O)c2ccc3nc(-c4ccccc4)c(-c4ccccc4)nc3c2)no1` gave S1P3 antagonist 0, Hsp70 act 0 and CHOP inh 78*.
Screening CC(C)(C)C1(O)CC(C(F)(F)F)=NN1C(=O)CCCc1ccccc1 (stereo unspecified) returned S1P3 antagonist -23, Mdm2 ligase inh 1, Hsp70 act 0 and CHOP inh 88*.
`CCOc1ccccc1NC(=S)N(CCC(C)C)C1CCN(C(C)=O)CC1` gave S1P3 antagonist 3, Mdm2 ligase inh -37, Hsp70 act 0 and CHOP inh -3.
Screening CC1CCN(c2c(NCc3ccc(C(=O)N4CCN(C5CCCCC5)CC4)cc3)c(=O)c2=O)CC1 returned S1P3 antagonist 8, Hsp70 act 0 and CHOP inh 3.
`CC(C)(C)n1nnnc1C(c1cccc(C#N)c1)N1CCC(Cc2ccccc2)CC1` (stereo unspecified) gave S1P3 antagonist 9, Mdm2 ligase inh -5, Hsp70 act 0 and CHOP inh 80*.
For Oc1ccc(/C=N/N=C(c2ccccc2)c2ccccc2)c(O)c1O the results were S1P3 antagonist -2, Mdm2 ligase inh -1, Hsp70 act 0 and CHOP inh 70*.
CCCCc1ccc(NC(=O)COc2ccc(C(=O)Nc3ccccc3OCC)cc2)cc1 was read as S1P3 antagonist 6, Mdm2 ligase inh 0, Hsp70 act 0 and CHOP inh 82*.

Compound activity from PubChem.
